Only some compounds are listed: those with a hit (about 1.6% of all), similar ones and a draw of the others.
MBD2 inh = blocks human MBD2 binding to methylated DNA. TR-FRET, MBD2 binding to methylated oligonucleotide. inhibition, % at 4.4 µM. 0.31% of 370,000 active. AID 686964; in the data active = inhibition above about 13%
Target sequence (Q9UBB5 whole entry, looked up): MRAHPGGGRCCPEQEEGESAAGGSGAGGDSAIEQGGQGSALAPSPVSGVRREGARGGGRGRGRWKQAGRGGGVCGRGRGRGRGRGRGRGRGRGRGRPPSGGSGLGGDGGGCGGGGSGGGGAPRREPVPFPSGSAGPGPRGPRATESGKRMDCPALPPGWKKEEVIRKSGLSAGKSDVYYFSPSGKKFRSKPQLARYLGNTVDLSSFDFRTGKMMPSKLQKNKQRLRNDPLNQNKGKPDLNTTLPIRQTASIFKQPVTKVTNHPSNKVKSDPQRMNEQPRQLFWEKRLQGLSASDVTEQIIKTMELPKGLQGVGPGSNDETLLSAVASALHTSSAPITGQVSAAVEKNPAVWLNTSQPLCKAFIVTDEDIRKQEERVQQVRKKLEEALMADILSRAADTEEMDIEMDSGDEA
UHRF1 MBD2 ctr = human UHRF1 methylated DNA binding inhibitors | Q96T88 | UHRF1 binding to methylated oligo, TR-FRET | inhibition, % at 4.4 µM | 0.75% of 370,000 active | AID 687016; in the data active = inhibition above about 21%;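 also: UHRF1 SRA domain binding a hemimethylated CpG hairpin DNA probe; 0% = median of test compound wells and 100% = reference inhibitor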
TDP2 inh = TDP2 (human) inhibition, absorbance primary screen; O95551; recombinant TDP2, T5PNP hydrolysis, p-nitrophenol absorbance 415 nm; inhibition, % at 12.8 µM; 0.34% of 370,000 active; AID 720702;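 active = inhibition above the mean of all tested compounds plus 3 SD, set per campaign, cut at about 25% in these data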;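 also: 0% = DMSO with enzyme and 100% = buffer with substrate but no TDP2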
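System: recombinant human TDP2 / Amount: 120 nM TDP2 per well / Also added: 5 mM T5PNP chromogenic substrate / Doses: 12.8 µM single point, 1% DMSO / Incubation: 2 h at 37 °C / Detection: p-Nitrophenol epi absorbance / Evaluation: % inhibition relative to enzyme-containing and enzyme-free wells / Repeats: singlicate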
LEDGF integ inh = blocks HIV-1 LEDGF/p75-dependent DNA integration; TR-FRET IN-LEDGF/p75 DNA integration, Eu/Cy5; inhibition, % at 3.7 µM; 0.64% of 370,000 active;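 active = inhibition above the screen-wide mean plus 3 SD, cut at about 13% in these data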;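 also: signal is the Cy5 over europium emission ratio at 671 and 618 nm; 0% = plate median of compound wells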
Starred values were filed as active, the others as inactive.

`COc1ccc(-c2sc3cc(OC)c(OC)cc3c2C#CC(C)(C)O)cc1` gave MBD2 inh 6, UHRF1 MBD2 ctr 12, TDP2 inh -16 and LEDGF integ inh 0.
Screening C(#Cc1ccccc1)C[N+]1(CC#Cc2ccccc2)CCCC1 returned MBD2 inh -2, UHRF1 MBD2 ctr 1, TDP2 inh 0 and LEDGF integ inh -1.
Screening O=C1COc2ccc(C(=O)COC(=O)CNS(=O)(=O)c3cccc(F)c3)cc2N1 returned MBD2 inh 18*, UHRF1 MBD2 ctr 20, TDP2 inh 6 and LEDGF integ inh 3.
Screening Cc1ccc(F)cc1C(=O)N1CCOCC1c1cc(C(=O)Nc2ccccc2)no1 (configuration not stated) returned MBD2 inh -1, UHRF1 MBD2 ctr 33*, TDP2 inh -2 and LEDGF integ inh -1.
For O=C(/C=C/c1ccco1)Oc1ccc(C(=S)N2CCOCC2)cc1 the results were MBD2 inh -3, UHRF1 MBD2 ctr 0, TDP2 inh 13 and LEDGF integ inh 0.
Screening Cc1ccc(S(=O)(=O)Nc2ccc(Nc3nccn4c(-c5cccc(OC(F)(F)F)c5)cnc34)cc2)cc1 returned MBD2 inh 1, UHRF1 MBD2 ctr 90*, TDP2 inh -1 and LEDGF integ inh 2.
Screening COc1cccc(C(=O)N2CCC(Oc3cccnc3)CC2)c1 returned MBD2 inh 4, UHRF1 MBD2 ctr -1, TDP2 inh 0 and LEDGF integ inh 3.
For COC(=O)[C@]12C[C@H](CC(=O)NCc3cccc(C(F)(F)F)c3)C(=O)N(Cc3ccc(Cl)cc3Cl)C1=C[C@H](C1CCCC1)O[C@@H]2C the results were MBD2 inh 1, UHRF1 MBD2 ctr 0, TDP2 inh -2 and LEDGF integ inh -3.
Cc1c(NC(=O)C(C)NCC2CCCO2)c(=O)n(-c2ccccc2)n1C (configuration not stated) was read as MBD2 inh -3, UHRF1 MBD2 ctr 38*, TDP2 inh -1 and LEDGF integ inh 0.
For O=C(NCc1ccc(Cl)cc1)C1CCCN(c2ncccn2)C1 (configuration not stated) the results were MBD2 inh -2, UHRF1 MBD2 ctr 4, TDP2 inh 3 and LEDGF integ inh -1.
`COc1cccc(CNC(=O)[C@H]2CCCN2C(=O)[C@H]2CCCN2C(=O)OC(C)(C)C)c1` gave MBD2 inh -1, UHRF1 MBD2 ctr 4, TDP2 inh 3 and LEDGF integ inh 2.
For COC(=O)[C@]12C[C@H](CC(=O)NCc3ccccc3)C(=O)N(CCc3ccc(OC)c(OC)c3)C1=C[C@H](C1CCCC1)O[C@@H]2C the results were MBD2 inh 3, UHRF1 MBD2 ctr 0, TDP2 inh -1 and LEDGF integ inh -3.
For O=C1CC(c2ccccc2)CC(=O)C1=CN1CCCC1 (configuration not stated) the results were MBD2 inh 2, UHRF1 MBD2 ctr 68*, TDP2 inh -3 and LEDGF integ inh -2.
Screening CC1=NN(c2ccc(C(=O)O)c(N)c2)C(=O)C1 returned MBD2 inh 1, UHRF1 MBD2 ctr 28*, TDP2 inh 15 and LEDGF integ inh 31*.
Screening COc1ccc(C(C)=O)c2c1OCCO2 returned MBD2 inh 0, UHRF1 MBD2 ctr 54*, TDP2 inh 5 and LEDGF integ inh -1.
For CC(=O)N1CCOc2cc(S(=O)(=O)NC(C)c3ccccc3)c(Cl)cc21 (configuration not stated) the results were MBD2 inh -8, UHRF1 MBD2 ctr 30*, TDP2 inh -6 and LEDGF integ inh 1.
Cn1c2c(c(=O)n(C)c1=O)C(c1ccc(C(F)(F)F)cc1)CC(=O)N2 (configuration not stated) was read as MBD2 inh -5, UHRF1 MBD2 ctr 31*, TDP2 inh -9 and LEDGF integ inh -1.
O=C(N[C@@H](Cc1cccnc1)C(=O)N1CCC[C@H]1C(=O)NCc1ccccc1)c1ccc(Cl)c(Cl)c1 was read as MBD2 inh 1, UHRF1 MBD2 ctr 1, TDP2 inh 2 and LEDGF integ inh 2.
For O=C(O)COc1ccc2c(c1)O/C(=C\c1cccs1)C2=O the results were MBD2 inh -2, UHRF1 MBD2 ctr -2, TDP2 inh -17 and LEDGF integ inh 2.
Cc1ccc(NC(=O)COC(=O)c2ccc3ncsc3c2)c(C)c1 was read as MBD2 inh 0, UHRF1 MBD2 ctr 22*, TDP2 inh 15 and LEDGF integ inh -1.
For CCn1cc(C2C(C(=O)Nc3cc(C)ccn3)=C(C)NC3=C2C(=O)CC(C)(C)C3)c(C)n1 (configuration not stated) the results were MBD2 inh 13, UHRF1 MBD2 ctr 26*, TDP2 inh 1 and LEDGF integ inh -2.
CCCS(=O)(=O)Nc1c(C(=O)OC)[nH]c2ccccc12 was read as MBD2 inh 8, UHRF1 MBD2 ctr 22*, TDP2 inh 12 and LEDGF integ inh 1.
For COc1ccc(/C=C/c2c([N+](=O)[O-])c(=O)n(C)c(=O)n2C)cc1OC the results were MBD2 inh -1, UHRF1 MBD2 ctr 1, TDP2 inh 7 and LEDGF integ inh 1.
For C=CCN1C(=O)c2n[nH]c(C(C)C)c2C1c1ccc2c(c1)OCO2 (configuration not stated) the results were MBD2 inh 1, UHRF1 MBD2 ctr -2, TDP2 inh 0 and LEDGF integ inh -4.
`C=CCN1C(=O)[C@@H](CC(=O)NCc2cccc(C(F)(F)F)c2)[C@]2(C(=O)OCC)CCCCC/C=C/12` gave MBD2 inh 2, UHRF1 MBD2 ctr 1, TDP2 inh 4 and LEDGF integ inh -2.
CCOc1cc(CCNC(=O)c2cc3sccc3n2CC)ccc1OC was read as MBD2 inh 2, UHRF1 MBD2 ctr 1, TDP2 inh 4 and LEDGF integ inh 0.
`Cc1ccccc1-c1cccc2[nH]c3c(c12)CCN1C(=O)[C@H]2[C@H](C)ON(C)[C@H]2C[C@@H]31` gave MBD2 inh -2, UHRF1 MBD2 ctr -3, TDP2 inh 2 and LEDGF integ inh 2.
Screening CCOC(=O)[C@H](Cc1ccccc1)NC(=O)[C@H]1C[C@@]2(N3CCCCC3)c3ccccc3N(C(=O)OC(C)(C)C)[C@H]2N1C(=O)OC(C)(C)C returned MBD2 inh -1, UHRF1 MBD2 ctr -1, TDP2 inh -9 and LEDGF integ inh -2.
For COc1ccc(C(=O)Nn2c(CC(C)C)nc3cc(OC)c(OC)cc3c2=O)c(OC)c1 the results were MBD2 inh 2, UHRF1 MBD2 ctr 34*, TDP2 inh -1 and LEDGF integ inh -5.
For O=C(C1CCCN(S(=O)(=O)c2ccc(Br)s2)C1)N1CCN(Cc2ccccc2)CC1 (configuration not stated) the results were MBD2 inh -3, UHRF1 MBD2 ctr 3, TDP2 inh -5 and LEDGF integ inh -4.
`FC(F)(F)c1ccc2nc(CNc3nc(N4CCOCC4)nc4c3ncn4-c3ccsc3)[nH]c2c1` gave MBD2 inh 2, UHRF1 MBD2 ctr -1, TDP2 inh -3 and LEDGF integ inh 6.
Screening CCOC(=O)CC[C@@H]1CC[C@]2(CCCN(S(=O)(=O)C3CCCCC3)C2)O1 returned MBD2 inh -2, UHRF1 MBD2 ctr 2, TDP2 inh 2 and LEDGF integ inh 3.
O=C(CCl)N1CCN(CC(=O)N2CCCC2)CC1 was read as MBD2 inh -4, UHRF1 MBD2 ctr 21*, TDP2 inh -13 and LEDGF integ inh 8.
